pIC50: −log10 of the molar value. Activity calls are given as the source filed them.
Key:
[1] = biological target: T1, Mitogen-activated protein kinase kinase kinase 5 (Homo sapiens) (UniProt Q99683); assay: Activation of ASK1 in human Mahlavu cells assessed as Ser966 phosphorylation after 24 to 48 hrs by Western blot analysis; type: cell-based
T1 sequence (whole entry): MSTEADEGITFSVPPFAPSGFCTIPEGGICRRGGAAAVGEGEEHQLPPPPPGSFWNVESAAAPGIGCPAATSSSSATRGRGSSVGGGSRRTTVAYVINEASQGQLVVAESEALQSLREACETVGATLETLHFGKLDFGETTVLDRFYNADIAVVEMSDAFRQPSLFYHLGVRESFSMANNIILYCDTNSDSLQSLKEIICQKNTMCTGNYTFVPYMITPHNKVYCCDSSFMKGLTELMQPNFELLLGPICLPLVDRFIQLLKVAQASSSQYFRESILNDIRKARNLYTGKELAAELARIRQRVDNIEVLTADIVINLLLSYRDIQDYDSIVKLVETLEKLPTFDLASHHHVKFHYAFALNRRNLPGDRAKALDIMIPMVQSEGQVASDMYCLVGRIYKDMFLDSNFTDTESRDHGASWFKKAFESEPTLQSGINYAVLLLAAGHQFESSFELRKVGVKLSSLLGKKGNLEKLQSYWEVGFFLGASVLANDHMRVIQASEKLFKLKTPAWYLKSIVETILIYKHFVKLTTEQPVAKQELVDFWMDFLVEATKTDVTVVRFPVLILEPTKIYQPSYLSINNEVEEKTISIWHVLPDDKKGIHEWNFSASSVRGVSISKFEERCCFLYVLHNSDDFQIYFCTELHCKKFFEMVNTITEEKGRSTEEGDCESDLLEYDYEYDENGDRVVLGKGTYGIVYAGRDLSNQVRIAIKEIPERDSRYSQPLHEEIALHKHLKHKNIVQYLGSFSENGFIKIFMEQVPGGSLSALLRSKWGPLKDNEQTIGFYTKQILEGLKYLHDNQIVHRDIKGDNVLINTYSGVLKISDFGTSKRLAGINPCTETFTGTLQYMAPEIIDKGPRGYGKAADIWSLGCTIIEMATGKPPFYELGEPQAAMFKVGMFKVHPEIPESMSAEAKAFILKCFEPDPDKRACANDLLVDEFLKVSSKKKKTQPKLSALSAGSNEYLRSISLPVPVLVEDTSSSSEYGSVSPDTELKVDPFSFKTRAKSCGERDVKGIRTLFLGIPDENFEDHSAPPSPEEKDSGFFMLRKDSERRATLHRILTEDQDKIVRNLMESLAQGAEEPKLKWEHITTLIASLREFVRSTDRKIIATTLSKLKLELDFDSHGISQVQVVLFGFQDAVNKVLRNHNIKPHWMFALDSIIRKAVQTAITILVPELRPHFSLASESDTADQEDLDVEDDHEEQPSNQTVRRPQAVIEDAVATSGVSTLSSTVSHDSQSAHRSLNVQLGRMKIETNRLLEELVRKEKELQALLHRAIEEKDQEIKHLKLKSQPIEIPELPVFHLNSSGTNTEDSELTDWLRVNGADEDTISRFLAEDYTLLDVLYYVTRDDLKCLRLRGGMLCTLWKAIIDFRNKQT
Procedure, shortened: (§1)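 Cells were exposed to compound or DMSO control for 24 or 48 h. Lysates were loaded at […] protein per lane and immunoblotted with antibodies diluted 1:100 to 1:500 in 5% BSA-TBS-T. Targets were p-Akt (Ser473), Akt, p-GSK3-α/β (Ser21/9), GSK3-α/β, SAPK/JNK, p-SAPK/JNK (Thr183/Tyr185), PARP, p-β-catenin, β-catenin, cyclin D1, p-ASK1 (S83) and p-ASK1 (S966). Actin served as the loading control.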

Mahlavu = assay: Induction of apoptosis in human Mahlavu cells assessed as decrease in cyclin D1 level after 24 to 48 hrs by Western blot analysis; type: functional, cell-based; procedure, shortened: as §1
MCF7 = assay: Cytotoxicity against human MCF7 cells assessed as growth inhibition after 72 hrs by sulforhodamine B assay; type: functional, cell-based; conditions: Homo sapiens, MCF7, 72 h; read-out: IC50
Procedure, shortened: (§2)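 Cells were grown at 37°C, 5% CO2 in DMEM with 10% FBS. They were seeded at 1000–3000 cells/well, grown 24 h, then exposed to compound at 2.5–40 µM for 72 h. Cells were fixed in 10% TCA for 1 h at 4°C, stained with 0.4% SRB in 1% acetic acid for 10 min, and the dye solubilized in 10 mM Tris. Absorbance was read at 515 nm; runs were in triplicate; IC50 was calculated, with fits of R2 0.8–1 accepted.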

[2] = Cytotoxicity against human Mahlavu cells assessed as growth inhibition after 72 hrs by sulforhodamine B assay; type: functional, cell-based; conditions: Homo sapiens, Mahlavu, 72 h; read-out: IC50; procedure, shortened: as §2
[3] = biological target: RAC-alpha serine/threonine-protein kinase (Homo sapiens) (UniProt P31749); assay: Inhibition of Akt phosphorylation in human HuH7 cells after 24 to 48 hrs by Western blot analysis; type: cell-based; conditions: Huh-7; procedure, shortened: as §1
[4] = biological target: Glycogen synthase kinase-3 beta (Homo sapiens) (UniProt P49841); assay: Inhibition of GSK3beta phosphorylation in human HuH7 cells after 24 to 48 hrs by Western blot analysis; type: cell-based; conditions: Huh-7; procedure, shortened: as §1
Huh-7 [5] = assay: Induction of apoptosis in human HuH7 cells assessed as horseshoe nuclear structure at 10 uM after 48 hrs by Hoechst 33258 staining-based immunofluorescence microscopy; type: functional, cell-based
Procedure, shortened: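 Cells on coverslips were incubated overnight, then treated with 10 µM compound or DMSO for 48 h. They were washed in ice-cold PBS, fixed in cold methanol for 10 min, and stained with 1 µg/mL Hoechst 33258 for 5 min in the dark. Nuclei were examined by fluorescence microscopy with a 40x objective.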

[6] = biological target: T1, Mitogen-activated protein kinase kinase kinase 5 (Homo sapiens); assay: Activation of ASK1 in human Mahlavu cells assessed as Ser83 phosphorylation after 24 to 48 hrs by Western blot analysis; type: cell-based; procedure, shortened: as §1
HepG2 = assay: Cytotoxicity against human HepG2 cells assessed as growth inhibition after 72 hrs by sulforhodamine B assay; type: functional, cell-based; conditions: Homo sapiens, HepG2, 72 h; read-out: IC50; procedure, shortened: as §2
Huh-7 [7] = assay: Induction of oxidative stress in human HuH7 cells assessed as ROS accumulation at 10 uM after 48 hrs by DCFH-DA staining based fluorescence microscopy; type: functional, cell-based
Procedure, shortened: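 Cells in 6-well dishes were treated with 10 µM compound or DMSO for 48 h. They were washed in PBS and stained for 15 min at 37°C in the dark with DCFH-DA solution (1 mM DCFH-DA, 10 mM glucose, 10 mM HEPES in PBS). After three PBS washes, cells were viewed by fluorescence microscopy. Selenium-deficient serum-free medium culture served as the positive control.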

[8] = biological target: T1, Mitogen-activated protein kinase kinase kinase 5 (Homo sapiens); assay: Activation of ASK1 in human Mahlavu cells assessed as SAPK/JNK phosphorylation after 24 to 48 hrs by Western blot analysis; type: cell-based; procedure, shortened: as §1
Huh-7 [9] = assay: Cytotoxicity against human HuH7 cells assessed as cell impedance at IC25 to IC100 measured every 30 mins for 72 hrs by RT-CES assay; type: functional, cell-based; conditions: TDE = time-dependent effect
Procedure, shortened: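 Huh7 cells were seeded at 1000–5000 cells/well on electrode plates. […] Impedance was read as cell index every 10 min for the first 24 h, then every 30 min, over 72 h. Data were normalized to DMSO; inhibition (%) = [1 − (CI treated/CI DMSO)] × 100. Each experiment was run at least three times.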

Glycogen synthase kinase-3 beta (Homo sapiens), sequence (P49841 whole entry, looked up): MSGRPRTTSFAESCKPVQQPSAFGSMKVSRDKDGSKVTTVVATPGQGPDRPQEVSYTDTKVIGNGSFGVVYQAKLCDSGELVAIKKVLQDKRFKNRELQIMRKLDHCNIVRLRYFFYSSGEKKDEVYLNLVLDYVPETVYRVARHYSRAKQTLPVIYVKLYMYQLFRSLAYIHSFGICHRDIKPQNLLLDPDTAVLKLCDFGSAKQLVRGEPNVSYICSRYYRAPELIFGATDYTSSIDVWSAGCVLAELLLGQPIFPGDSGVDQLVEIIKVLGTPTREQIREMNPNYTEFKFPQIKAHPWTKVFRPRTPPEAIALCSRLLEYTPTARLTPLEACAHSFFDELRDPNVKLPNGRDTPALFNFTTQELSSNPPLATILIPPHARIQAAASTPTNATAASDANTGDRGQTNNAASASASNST
RAC-alpha serine/threonine-protein kinase (Homo sapiens), sequence (P31749 whole entry): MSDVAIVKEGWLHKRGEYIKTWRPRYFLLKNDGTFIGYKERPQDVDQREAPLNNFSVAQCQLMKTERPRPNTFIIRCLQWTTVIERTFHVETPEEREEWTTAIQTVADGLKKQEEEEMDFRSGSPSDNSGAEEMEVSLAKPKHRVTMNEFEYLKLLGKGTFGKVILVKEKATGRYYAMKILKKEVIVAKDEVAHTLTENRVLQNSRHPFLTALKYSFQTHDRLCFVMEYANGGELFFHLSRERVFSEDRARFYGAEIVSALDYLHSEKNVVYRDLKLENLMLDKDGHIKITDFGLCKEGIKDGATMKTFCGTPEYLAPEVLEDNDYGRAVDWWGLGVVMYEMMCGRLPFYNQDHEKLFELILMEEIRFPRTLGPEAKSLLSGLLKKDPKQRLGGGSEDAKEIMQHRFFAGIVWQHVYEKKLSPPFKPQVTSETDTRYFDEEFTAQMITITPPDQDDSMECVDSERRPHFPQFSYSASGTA

Cc1ccc(C2=Nn3c(nnc3C(C)c3ccc(CC(C)C)cc3)SC2)cc1 (centres undefined)
5.07: pIC50 [2]
5.14: pIC50 (HepG2)
5.20: pIC50 (MCF7)
active: Activity [1] | Activity (Mahlavu) | inhibition [3] | inhibition [4] | Activity (Huh-7 [5]) | Activity [6] | Activity (Huh-7 [7]) | Activity [8] | Activity (Huh-7 [9]) tde

COc1ccc(C2=Nn3c(nnc3C(C)c3ccc(CC(C)C)cc3)SC2)cc1 (centres undefined)
4.87: pIC50 [2]
5.42: pIC50 (HepG2)
active: Activity [1] | Activity (Mahlavu) | inhibition [3] | inhibition [4] | Activity (Huh-7 [5]) | Activity [6] | Activity (Huh-7 [7]) | Activity [8] | Activity (Huh-7 [9]) tde
5.28: pIC50 (MCF7)

Source: ChEMBL document CHEMBL3751842, “Novel triazolothiadiazines act as potent anticancer agents in liver cancer cells through Akt and ASK-1 proteins” (Bioorg Med Chem, 2016)
